Most compounds without a hit are left out; they make up all but 1.8% or so of the library.
RanGTP-Imp inh = disruptors of Ran-importin-beta complex formation – biochemical, FRET, CFP-Ran, YFP-importin-beta, homogeneous, primary screen; actives 1.1% (n = 300,000); cell-free CFP-Ran/YFP-importin-beta FRET ratio; inhibition, % (test concentration not listed);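 active = more than half of the replicate wells show a fall in the fluorescence ratio signal beyond about 16%, limit read from the data, passing the limit was not always enough; inconclusive = exactly half of the replicate wells pass the set limit; inactive = fewer than half of replicates pass the limit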
Runt-CBFb FRET = Runt domain-CBFb interaction inhibition. Q01196+Q13951. Cerulean-Runt/Venus-CBFb FRET ratio 530/480, 1 h. inhibition, % at 20 µM. actives 0.46% (n = 220,000);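 active = inhibition over about 50% at 20 µM in the single-dose screen, limit read from the data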
Target sequence (Q01196 whole entry, looked up, the tested form may be a part): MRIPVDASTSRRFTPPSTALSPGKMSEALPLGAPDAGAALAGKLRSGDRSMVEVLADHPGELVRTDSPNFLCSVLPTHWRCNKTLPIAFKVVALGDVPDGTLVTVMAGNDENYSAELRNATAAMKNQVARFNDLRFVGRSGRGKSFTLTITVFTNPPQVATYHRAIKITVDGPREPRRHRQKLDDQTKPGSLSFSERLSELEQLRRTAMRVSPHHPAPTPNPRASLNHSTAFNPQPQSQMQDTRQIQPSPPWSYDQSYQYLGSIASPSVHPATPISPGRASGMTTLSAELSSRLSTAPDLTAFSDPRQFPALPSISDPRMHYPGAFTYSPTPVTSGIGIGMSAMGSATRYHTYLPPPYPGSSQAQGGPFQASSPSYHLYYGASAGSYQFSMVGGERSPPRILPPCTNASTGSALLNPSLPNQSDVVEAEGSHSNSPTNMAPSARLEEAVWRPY
Target sequence (Q13951 whole entry, looked up, the tested form may be a part): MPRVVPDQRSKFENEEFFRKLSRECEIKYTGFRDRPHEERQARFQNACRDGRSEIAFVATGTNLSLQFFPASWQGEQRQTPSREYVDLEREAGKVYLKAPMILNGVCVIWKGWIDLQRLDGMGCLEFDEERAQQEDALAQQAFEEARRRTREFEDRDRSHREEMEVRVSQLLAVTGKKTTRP
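Buffer or medium: Tris pH 7.5 buffer with BSA. Assay system: Cerulean-labeled Runt domain protein. Amount: each fluorescent fusion protein 100 nM. Read-out basis: loss of energy transfer signal. Incubation: 1 h compound exposure, room temperature. Probe or stimulus: Venus-CBFb binding partner, 100 nM. Detection: FRET, excitation 422 nm, emission at 530 and 480 nm.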
Runt-SMMHC FRET = Runt domain-CBFb-SMMHC interaction inhibition | actives 0.74% (n = 220,000) | AID 1434 | Cerulean-Runt/Venus-CBFb-SMMHC FRET ratio 530/480, 1 h | inhibition, % at 20 µM;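 active = mean inhibition across duplicate retests at 20 µM reaching about 50%, limit read from the data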;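 also: inhibitors lower the FRET ratio by blocking Runt binding to CBFb-SMMHC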
Rce1 inhib = blocks yeast Ras-converting enzyme; Q03530; yeast membranes, quenched prenylated peptide cleavage fluorescence; calls only; actives 0.27% (n = 290,000);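 active = fall in fluorescence gain of 50% or more versus controls, with final raw signal at or below 3038400; inconclusive = same 50% fall but final raw signal above 3038400; inactive = fall in fluorescence gain under 50%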
Platelet DG rel = modulates dense granule release in human platelets. human platelet-rich plasma, SFLLRN dense granule ATP release, luminescence. inhibition, %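 (compounds screened at 7.5 µM in platelet-rich plasma)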. actives 0.22% (n = 300,000);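 active = mean replicate score, as percent of positive control, at or above 50; inconclusive = mean below 50 but at least one replicate at or above 50; inactive = mean and every replicate below 50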
Large screens that a line does not name were inactive.

Clc1ccc(C[n+]2c(-c3ccccc3)cc(-c3ccccc3)cc2-c2ccccc2)cc1	RanGTP-Imp inh inconclusive, Rce1 inhib active (no result: Runt-CBFb FRET, Runt-SMMHC FRET)
CCC(=O)OC1(c2ccccc2)CCN(C)CC1C (stereo not given)	none (no result: Rce1 inhib)
COCC(C)OC(=O)c1c(N)n(Cc2ccco2)c2nc3ccccc3nc12 (stereo not given)	none (no result: Runt-CBFb FRET)
Cc1nn(Cc2ccccc2Cl)c(C)c1C(=O)OCC(=O)NC1CCS(=O)(=O)C1 (stereo not given)	none
Cc1cc(=O)[nH]c(SCc2nc3ccccc3c(=O)n2-c2ccccc2C)n1	none
CCC(=O)C(CCN1CCOCC1)(c1ccccc1)c1ccccc1	none (no result: Runt-CBFb FRET, Runt-SMMHC FRET)
Nc1c(C(=O)NCc2ccco2)c2nc3ccccc3nc2n1Cc1ccccc1	RanGTP-Imp inh 55.4, Runt-CBFb FRET 67.7, Runt-SMMHC FRET 76.0
Oc1cc2c(cc1O)[C@H]1c3ccccc3CN[C@@H]1CC2	Runt-SMMHC FRET 55.5
Nc1c(C(=O)NCc2ccco2)c2nc3ccccc3nc2n1CCN1CCOCC1	RanGTP-Imp inh 46.4, Runt-SMMHC FRET 80.9
CCOc1ccc(C2C(C#N)=C(N)Oc3c2c(=O)oc2ccccc32)cc1 (stereo not given)	Rce1 inhib active
CN(C)c1ccc(/C=C2/C(=N\O)C3CCN2CC3)cc1	RanGTP-Imp inh 56.9
C=CCn1c(O)c(C(C)=Nc2ccc(N(CC)CC)cc2)c(=O)[nH]c1=O	none
CC(=O)Nc1ccc(OC(=O)N(C)c2ccc(C)cc2)cc1	none (no result: Runt-CBFb FRET, Runt-SMMHC FRET)
CCOCCCn1c(N)c(C(=O)Nc2sc3c(c2C(=O)OC)CCCC3)c2nc3ccccc3nc21	Runt-SMMHC FRET 136.7
COc1cc(OC)c([C@H]2C=C(C)[C@H]3C[C@@H]2C3(C)C)c(OC)c1	none (no result: Runt-CBFb FRET, Runt-SMMHC FRET)
Clc1ccc(C(c2ccccc2)c2ncc[nH]2)cc1 (stereo not given)	none
CCCNC(=O)c1c(N)n(CC2CCCO2)c2nc3ccccc3nc12 (stereo not given)	Runt-SMMHC FRET 77.9
CC(=O)[C@@]1(O)CC[C@H]2[C@@H]3CC=C4C[C@@H](O)CC[C@]4(C)[C@H]3CC[C@@]21C	none
CCOC(=O)c1c(NC(NC(=O)CF)C(Cl)(Cl)Cl)sc2c1CCCC2 (stereo not given)	none
C=CCn1c(O)c(C(CC)=Nc2ccc(N(CC)CC)cc2)c(=O)[nH]c1=O	Rce1 inhib active
CCOC(=O)c1c(N)n(Cc2ccco2)c2nc3ccccc3nc12	Runt-SMMHC FRET 70.5 (no result: RanGTP-Imp inh, Rce1 inhib, Platelet DG rel)
COc1cc2c(cc1OC)C(C(=O)NC(C)C)C1CCCCN1C2=O (stereo not given)	RanGTP-Imp inh inconclusive
Nc1c(C(=O)NCc2ccco2)c2nc3ccccc3nc2n1Cc1ccc(F)cc1	RanGTP-Imp inh 42.7, Runt-SMMHC FRET 74.3
CC(=O)N(C1=NCCCS1)c1ccc(Cl)cc1	none
COc1ccc(Cn2c(N)c(C(=O)NCc3ccco3)c3nc4ccccc4nc32)cc1	RanGTP-Imp inh 61.1, Runt-SMMHC FRET 99.7
CCCCOCCCn1c(N)c(C(=O)OCCOC)c2nc3ccccc3nc21	RanGTP-Imp inh inconclusive, Runt-SMMHC FRET 103.4
CCOC(=O)c1c(NC(=O)c2c(N)n(CCCOC)c3nc4ccccc4nc23)sc2c1CCCC2	Runt-CBFb FRET 68.8, Runt-SMMHC FRET 100.9
CCCCn1c(N)c(C(=O)OCC2CCCO2)c2nc3ccccc3nc21 (stereo not given)	RanGTP-Imp inh inconclusive, Runt-SMMHC FRET 105.7
CCCCCCC(=O)N/N=C/c1c(O)n(C(C)CC)c(=S)[nH]c1=O (stereo not given)	none (no result: Platelet DG rel)
Cc1ccc(N2C(=O)NC(=O)C3(Cc4ccccc4N4CCCC43)C2=O)cc1 (stereo not given)	RanGTP-Imp inh 19.8
CC(C)OCCCNC(=O)c1c(N)n(CC2CCCO2)c2nc3ccccc3nc12 (stereo not given)	RanGTP-Imp inh 102.6, Runt-CBFb FRET 74.0, Runt-SMMHC FRET 61.5, Rce1 inhib active
CCOC(=O)c1c(NC(=O)C(c2ccccc2)c2ccccc2)sc2c1C1CCN2CC1	none
COCCCNC(=O)c1c(NC(=O)c2ccccc2)n(Cc2ccccc2)c2nc3ccccc3nc12	RanGTP-Imp inh inconclusive (no result: Runt-CBFb FRET, Runt-SMMHC FRET)
C[n+]1ccc(-c2ccccc2)c2ccccc21	Rce1 inhib active (no result: Runt-CBFb FRET, Runt-SMMHC FRET)
O=c1[nH]c(=O)n(Cc2ccco2)c(O)c1C=NCCN1CCNCC1	none
N#CC1=C(N)Oc2c(c(=O)oc3ccccc23)C1c1ccc(OC(=O)N2CCOCC2)cc1 (stereo not given)	none (no result: Runt-CBFb FRET, Runt-SMMHC FRET)
